Our source for the Papp and Activity values is ChEMBL document CHEMBL1157615, “N-methyl phenylalanine-rich peptides as highly versatile blood-brain barrier shuttles” (J Med Chem, 2010).

Numbered stars: 1 amine (or outer) side, 2 acyl side, 3 side chain; on linkers, the order of the positions; unused ones are H or OH. Square brackets hold non-standard residues; d marks the D form. Peptide text beside a SMILES is read from it. * marks the point of attachment. ξ: configuration not given here. 2Nal = N[C@@H](Cc1ccc2ccccc2c1)C(=O)O; NMeF = CN[C@@H](Cc1ccccc1)C(=O)O; ξNip = O=C(C1CCCN([*:1])C1)[*:2]; X1 = NCC(=O)CCC(=O)*; GABA = NCCCC(=O)O

Data set [1] is described as follows: Effective permeability across artificial membrane at 200 uM by PAMPA using HPLC/MS method. The conditions noted are these: read-out: permeability. It is filed as ADME. Summed up: (§1)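 PAMPA with porcine polar brain lipid extract (20 mg/mL in dodecane) on the filter; 200 μM compound in water with 20% 1-propanol cosolvent in donor, water in acceptor; 4 h at room temperature, saturated humidity, orbital shaking 100 rpm. Donor and acceptor quantified by HPLC-MS against external calibration curves. Pe and % transport from acceptor versus initial donor concentration; retention from mass balance.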
On the technique in general: PAMPA measures passive passage across an artificial lipid membrane.

Data set [2] in a line: Permeability across artificial membrane assessed as compound transport at 200 uM after 4 hrs by PAMPA using HPLC/MS method. It is filed as ADME. The gist of the method: as §1
The nature of data set [3]: Permeability across artificial membrane assessed as membrane retention at 200 uM by PAMPA using HPLC/MS method. Format: ADME. The gist of the method:
as §1

Data set [4] in a line: Apparent permeability in BBMEC. Format: ADME, Bos taurus. Particulars: cattle.
The nature of data set [5]: Apparent permeability in BBMEC assessed as compound transport after 2 hrs. It is filed as ADME, Bos taurus. Particulars: cattle.
Data set [6] can be described thus: Apparent permeability in BBMEC assessed as membrane retention. It is filed as ADME, cell membranes, Bos taurus. Particulars: cattle.

With `CN(C(=O)[C@H](Cc1ccc2ccccc2c1)NC(=O)C1CCCNC1)[C@@H](Cc1ccccc1)C(=O)N(C)[C@@H](Cc1ccccc1)C(=O)N(C)[C@@H](Cc1ccccc1)C(N)=O` (some centres undefined) (ξNip-[2Nal][NMeF][NMeF][NMeF]-NH2), in data set [1], the Papp at 200 µM is 1.1 ×10⁻⁶ cm/s. Also, the Activity in data set [2] is 2.4%; in data set [3] it was 23.6%; in data set [5], 4.1%; in data set [6], 83.8%. Also, the Papp in data set [4] was 3.5 ×10⁻⁶ cm/s.

Take `O=C(O)C1CCCNC1` (centres undefined) [NIPECOTIC ACID]: the Activity in data set [2] was found to be 0%; in data set [3], 52.6%.

For `Cn1c(=O)c2c(ncn2C)n(C)c1=O` [CAFFEINE], in data set [4], the Papp stood at 16.1 ×10⁻⁶ cm/s. For the same compound, the Activity was 20.6% in data set [5] and 67.4% in data set [6].

With `CN(C(=O)[C@H](Cc1ccc2ccccc2c1)NC(=O)CCCN)[C@@H](Cc1ccccc1)C(=O)N(C)[C@@H](Cc1ccccc1)C(=O)N(C)[C@@H](Cc1ccccc1)C(N)=O` (H-[GABA][2Nal][NMeF][NMeF][NMeF]-NH2), the Papp at 200 µM in data set [1] was found to be 0.2 ×10⁻⁶ cm/s. In addition, the Activity is given as 0.4% in data set [2] and 18.4% in data set [3].

Turning to `CC(C)NCC(O)COc1cccc2ccccc12` (centres undefined) [PROPRANOLOL], the Activity in data set [2] came out at 13.9%; in data set [3], 17.2%; in data set [5] it was 21.2%; in data set [6], 63%. Also, the Papp in data set [4] was determined as 16.9 ×10⁻⁶ cm/s.

Consider `CN(C(=O)CCC(=O)CN)[C@@H](Cc1ccccc1)C(=O)N(C)[C@@H](Cc1ccccc1)C(=O)N(C)[C@@H](Cc1ccccc1)C(=O)N(C)[C@@H](Cc1ccccc1)C(N)=O` (X1-[NMeF][NMeF][NMeF][NMeF]-NH2), for which the Papp at 200 µM in data set [1] was 1 ×10⁻⁶ cm/s. Besides, the Activity stood at 2.1% in data set [2], 14.5% in data set [3], 17.8% in data set [5] and 50.7% in data set [6]. Besides, the Papp in data set [4] was found to be 15 ×10⁻⁶ cm/s.

Take `CN(C(=O)C1CCCNC1)[C@@H](Cc1ccccc1)C(=O)N(C)[C@@H](Cc1ccccc1)C(=O)N(C)[C@@H](Cc1ccccc1)C(=O)N(C)[C@@H](Cc1ccccc1)C(N)=O` (some centres undefined) (ξNip-[NMeF][NMeF][NMeF][NMeF]-NH2): the Papp at 200 µM in data set [1] worked out at 1.4 ×10⁻⁶ cm/s. In addition, the Activity is 2.8% in data set [2], 4.6% in data set [3], 7.9% in data set [5] and 74% in data set [6]. Besides, in data set [4], the Papp stood at 6.6 ×10⁻⁶ cm/s.

Take `CN(C(=O)CCCN)[C@@H](Cc1ccccc1)C(=O)N(C)[C@@H](Cc1ccccc1)C(=O)N(C)[C@@H](Cc1ccccc1)C(=O)N(C)[C@@H](Cc1ccccc1)C(N)=O` (H-[GABA][NMeF][NMeF][NMeF][NMeF]-NH2): in data set [1], the Papp at 200 µM worked out at 0.4 ×10⁻⁶ cm/s. Besides, the Activity in data set [2] is 0.8%; in data set [3], under 1%.

Turning to `CC(=O)N1CCC[C@H]1C(=O)N1CCC[C@H]1C(=O)N1CCC[C@H]1C(=O)N1CCC[C@H]1C(=O)N1CCC[C@H]1C(=O)N1CCC[C@H]1C(N)=O` (Ac-PPPPPP-NH2), the Activity in data set [2] and in data set [3] was 0% in each case.

Consider `CC(=O)N1CCC[C@H]1C(=O)N1CCC[C@H]1C(=O)N1CCC[C@H]1C(=O)N1CCC[C@H]1C(=O)N1CCC[C@H]1C(=O)N1CCC[C@H]1C(=O)N1CCC[C@H]1C(=O)N1CCC[C@H]1C(=O)N1CCC[C@H]1C(=O)N1CCC[C@H]1C(N)=O` (Ac-PPPPPPPPPP-NH2), for which the Activity in data set [2] and in data set [3] was 0% in each case.

As for `NCCCC(=O)O` [GAMMA-AMINOBUTYRIC ACID], the Activity is listed as 0% in data set [2] and 5.4% in data set [3].

For the compound `NCC(=O)CCC(=O)O` [AMINOLEVULINIC ACID], the Activity in data set [2] is on record as 0%; in data set [3], 23%.

With `CC(=O)N1CCC[C@H]1C(=O)N1CCC[C@H]1C(=O)N1CCC[C@H]1C(=O)N1CCC[C@H]1C(N)=O` (Ac-PPPP-NH2), the Activity in data set [2] and in data set [3] was 0% in each case.

For the compound `CC(=O)N1CCC[C@H]1C(=O)N1CCC[C@H]1C(=O)N1CCC[C@H]1C(=O)N1CCC[C@H]1C(=O)N1CCC[C@H]1C(=O)N1CCC[C@H]1C(=O)N1CCC[C@H]1C(=O)N1CCC[C@H]1C(N)=O` (Ac-PPPPPPPP-NH2), the Activity in data set [2] and in data set [3] was 0% throughout.

Consider `NC(=O)N1c2ccccc2C=Cc2ccccc21` [CARBAMAZEPINE], for which the Papp at 200 µM in data set [1] is 11.5 ×10⁻⁶ cm/s. Also, the Activity in data set [2] is given as 19.3%; in data set [3], under 1%; in data set [5], 20%; in data set [6], 67.5%. Besides, the Papp in data set [4] is 16.5 ×10⁻⁶ cm/s.

On to `CC(=O)N1CCC[C@H]1C(=O)N1CCC[C@H]1C(N)=O` (Ac-Pro-Pro-NH2), for which the Activity in data set [2] and in data set [3] was 0% throughout.
